Data published in ChEMBL document CHEMBL3621052, “Small cyclic agonists of iron regulatory hormone hepcidin” (Bioorg Med Chem Lett, 2015).
Blank lines part the entries; values can stand above or below the compound they belong to. Active and inactive are the calls of the source. No cut-off for these calls is given here. Starred links: 1 amine or outer side, 2 acyl side, 3 side chain; linkers in the order of their positions; H or OH if unused. Positions of bridges follow the written chain, without caps; N, C: chain ends. Residues, ends and D or L forms follow the SMILES beside them. *: point of attachment. Propanoyl(3,3-Ph2) = O=C(CC(c1ccccc1)c1ccccc1)*; X1 = CCCCCCCCCCCCCCCC(=O)NCCOCCOCCN*; mXylylene = c1cc(C[*:1])cc(C[*:2])c1

Columns and labels:
[1] = Half life in cynomolgus monkey; format: ADME, organism-based, Macaca fascicularis; conditions: in vivo
Ferroportin = molecular target: T1, Ferroportin (Homo sapiens, UniProt Q9NP59); assay: Agonist activity at GFP-fused human FPN transfected in HEK293 cells assessed as protein degradation after 24 hrs by flow cytometric analysis; format: cell-based
T1 sequence (Q9NP59 whole entry): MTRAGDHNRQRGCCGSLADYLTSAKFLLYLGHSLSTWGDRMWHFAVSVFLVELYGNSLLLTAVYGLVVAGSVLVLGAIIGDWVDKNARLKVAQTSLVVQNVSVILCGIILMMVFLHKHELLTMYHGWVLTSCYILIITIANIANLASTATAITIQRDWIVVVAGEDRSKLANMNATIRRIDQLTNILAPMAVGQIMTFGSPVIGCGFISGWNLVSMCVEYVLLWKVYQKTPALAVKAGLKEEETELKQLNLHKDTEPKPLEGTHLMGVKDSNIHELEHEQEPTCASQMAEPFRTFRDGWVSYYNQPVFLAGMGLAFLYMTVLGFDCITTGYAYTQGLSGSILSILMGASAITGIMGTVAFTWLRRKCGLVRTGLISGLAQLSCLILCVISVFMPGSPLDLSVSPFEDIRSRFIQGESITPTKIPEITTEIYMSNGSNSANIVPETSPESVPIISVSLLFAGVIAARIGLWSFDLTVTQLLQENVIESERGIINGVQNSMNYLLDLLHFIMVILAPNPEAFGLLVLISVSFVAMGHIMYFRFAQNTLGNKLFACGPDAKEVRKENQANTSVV
Procedure, shortened: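 HEK293:TREX-Fpn-GFP cells (human ferroportin-GFP, doxycycline-inducible) plated on poly-D-lysine with 20 μM FAC, induced with 500 ng/mL doxycycline for 24 h, washed, then peptide-treated 24 h. Green fluorescence read by flow cytometry at 1 × 10^6 cells/mL, gated against uninduced cells. Activity expressed as fraction of hep25: 1 − [(Fx − Fhep25)/(Funtreated − Fhep25)]. 3–6 independent repeats.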

Plasma = assay: Metabolic stability in mouse plasma at 25 uM by LC/MS analysis; format: ADME, cell-free
Procedure, shortened: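 Peptide from 10 mM DMSO stock added to fresh mouse plasma (final 25 μM), incubated at 37 °C. Samples (10 μL) taken at time-points and diluted into DMSO/ACN 1:1 with 0.1% TFA. Centrifuged 13000 rpm, 10 min. Supernatant analysed by triple-quadrupole LC/MS with NM4A-Me peptide as internal standard.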

Mus musculus [2] = assay: Decrease in serum iron level in C57BL/6 mouse at 50 nmol, sc after 24 hrs by colorimetric analysis; format: functional, organism-based
Procedure, shortened: (§1)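 C57BL/6 mice on NIH 31 diet (iron 336 mg/kg). Single subcutaneous injection of 50, 100 or 200 nmoles peptide in 100 μL PBS; controls received PBS alone. Killed at 24 h, serum from cardiac blood. Serum iron by colorimetric assay (microplate, 50 μL serum). Percent decrease versus mean of PBS-injected mice.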

Mus musculus [3] = assay: Decrease in serum iron level in C57BL/6 mouse at 50 to 200 nmol, sc after 24 hrs by colorimetric analysis; format: functional, organism-based; procedure, shortened: as §1
Mus musculus [4] = assay: Decrease in serum iron level in C57BL/6 mouse at 50 to 100 nmol, sc after 24 hrs by colorimetric analysis; format: functional, organism-based; conditions: in the assay text read “50 to 200 nmol” for “50 to 100 nmol”
Procedure, shortened: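 C57BL/6 mice on NIH 31 diet (iron 336 mg/kg) received 50, 100 or 200 nmoles peptide in 100 μL PBS sc, or PBS alone. Killed at 24 h, serum from cardiac puncture. Serum iron measured by microplate colorimetric assay using 50 μL serum. Reported as % decrease versus mean of PBS-injected mice.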

half-life [1]: < 2.5 min
Structure (SMILES): CC[C@H](C)[C@@H]1NC(=O)[C@@H](NC(=O)[C@@H](NC(=O)[C@@H]2CCCN2C(=O)[C@H](Cc2ccccc2)NC(=O)[C@H](Cc2c[nH]cn2)NC(=O)[C@@H](NC(=O)[C@@H](N)CC(=O)O)[C@@H](C)O)[C@@H](C)CC)CSSC[C@@H](C(=O)N[C@@H](CCCCN)C(=O)N[C@H](C(=O)O)[C@@H](C)O)NC(=O)[C@@H]2CSSC[C@@H]3NC(=O)[C@@H]4CSSC[C@H](NC(=O)[C@H](Cc5ccccc5)NC1=O)C(=O)N[C@@H](CSSC[C@H](NC(=O)[C@H](CCCCN)NC(=O)[C@H](CO)NC(=O)[C@H](CCCNC(=N)N)NC(=O)[C@H](Cc1c[nH]cn1)NC3=O)C(=O)NCC(=O)N[C@@H](CCSC)C(=O)N2)C(=O)NCC(=O)N4

Structure (SMILES): CCCCCCCCCCCCCCCC(=O)NCCOCCOCCNC(=O)[C@@H]1CSCc2cccc(c2)CSC[C@H](NC(=O)CC(c2ccccc2)c2ccccc2)C(=O)N[C@@H](CCCNC(=N)N)C(=O)N[C@@H](CS)C(=O)N[C@@H](CCCNC(=N)N)C(=O)N[C@@H](Cc2ccccc2)C(=O)N1 ({Propanoyl(3,3-Ph2)}-CRCRFC-X1; linker 1-6 via mXylylene)
EC50 (Ferroportin): 52.3 nM
Stability (Plasma): Stable
Activity (Mus musculus [2]): inactive

Structure (SMILES): N=C(N)NCCC[C@@H]1NC(=O)[C@@H](NC(=O)CC(c2ccccc2)c2ccccc2)CSCc2cccc(c2)CSC[C@@H](C(N)=O)NC(=O)[C@H](Cc2ccccc2)NC(=O)[C@H](CCCNC(=N)N)NC(=O)[C@H](CS)NC1=O ({Propanoyl(3,3-Ph2)}-CRCRFC-NH2; linker 1-6 via mXylylene)
EC50 (Ferroportin): 104 nM
Activity (Mus musculus [3]): inactive

EC50 (Ferroportin): 44.2 nM
Structure (SMILES): CCCCCCCCCCCCCCCCNC(=O)CN(CC(N)=O)C(=O)CCCCCNC(=O)[C@@H]1CSCc2cccc(c2)CSC[C@H](NC(C)=O)C(=O)N[C@@H](C(c2ccccc2)c2ccccc2)C(=O)N2CCC[C@H]2C(=O)N[C@@H](CCCNC(=N)N)C(=O)N[C@@H](CS)C(=O)N[C@@H](CCCNC(=N)N)C(=O)N[C@@H](Cc2ccccc2)C(=O)N1
Activity (Mus musculus [4]): inactive
